Measured values: publication PMC8302237 (CPT: Pharmacometrics & Systems Pharmacology, 2021)

Legend:
[1] = type: in vivo, human; details: for dose proportionality of PK: p.o. tablet dosing
How it was run: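 Plasma parent, M5 and M6 concentration-time data came from clinical studies. In healthy volunteers, dosing was i.v., 150–600 mg single-dose tablet p.o., or 300–750 mg multiple-dose tablet. In HCV patients, dosing was 50–300 mg single-dose or 50–400 mg multiple-dose capsule, or 300–450 mg multiple-dose tablet; 450 mg once daily gave Day 7 profiles with washout. Itraconazole DDI: healthy volunteers; HCV patients received 300 mg multiple-dose tablet plus 200 mg multiple-dose itraconazole.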

Minimal PBPK model = type: in vivo, human

## C[C@@]1(Cl)[C@H](O)[C@@H](CO)O[C@H]1n1ccc(=O)[nH]c1=O [M6]
[1]; itraconazole DDI, plasma
  effect of itraconazole coadministration on early metabolite profile: first M6 peak was almost absent
[1]
  dose proportionality of PK: not dose proportional

## CC(C)OC(=O)[C@@H](C)N[P@@](=O)(OC[C@H]1O[C@@H](n2ccc(=O)[nH]c2=O)[C@](C)(Cl)[C@@H]1O)Oc1ccccc1 [uprifosbuvir]
[1]; itraconazole DDI study, plasma
  effect of itraconazole coadministration on uprifosbuvir exposure: large increase in uprifosbuvir exposure
  effect of itraconazole coadministration on uprifosbuvir tmax: delayed time to reach maximum uprifosbuvir plasma concentration
[1]
  dose proportionality of PK: dose proportional
Minimal PBPK model; gut
  share of unabsorbed uprifosbuvir dose metabolized into M5: 11%
  share of unabsorbed uprifosbuvir dose metabolized into M6: 52%
  share of unabsorbed uprifosbuvir dose metabolized into pseudo-M4: 37%
Minimal PBPK model; p.o., based on the model
  unabsorbed fraction of uprifosbuvir dose (metabolized in gut): 86%
  uprifosbuvir dose estimated to reach the liver unchanged: about 14%
